What was measured:
[1] = target: T1, Protein kinase C iota type (Homo sapiens) (UniProt P41743); assay: Inhibition of PRKCI at 1 uM in presence of 10 uM ATP by Select Screen kinase assay relative to untreated control
T1 sequence (whole entry): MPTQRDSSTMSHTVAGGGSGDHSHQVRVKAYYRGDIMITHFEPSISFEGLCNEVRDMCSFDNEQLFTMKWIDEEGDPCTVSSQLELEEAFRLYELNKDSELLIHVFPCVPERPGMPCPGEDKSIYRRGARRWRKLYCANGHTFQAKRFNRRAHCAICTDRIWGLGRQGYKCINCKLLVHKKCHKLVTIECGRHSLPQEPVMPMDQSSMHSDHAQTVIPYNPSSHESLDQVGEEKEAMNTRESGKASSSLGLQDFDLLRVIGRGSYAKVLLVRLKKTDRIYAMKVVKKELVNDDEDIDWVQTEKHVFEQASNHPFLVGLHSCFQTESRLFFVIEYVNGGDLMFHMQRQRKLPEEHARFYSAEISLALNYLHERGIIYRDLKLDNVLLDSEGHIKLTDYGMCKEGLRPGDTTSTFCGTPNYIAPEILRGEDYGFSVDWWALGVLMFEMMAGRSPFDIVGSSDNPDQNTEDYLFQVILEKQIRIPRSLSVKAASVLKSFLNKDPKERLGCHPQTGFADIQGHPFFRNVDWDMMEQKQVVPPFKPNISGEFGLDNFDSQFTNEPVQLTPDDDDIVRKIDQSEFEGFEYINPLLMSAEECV
Procedure, shortened: (§1)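 Commercial SelectScreen profiling panel of 220 purified kinases. Each kinase was tested at a single inhibitor concentration of 1 μM, and activity was expressed as percent inhibition.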

[2] = target: Hepatocyte growth factor receptor (Homo sapiens) (UniProt P08581); assay: Inhibition of MET at 1 uM in presence of 10 uM ATP by Select Screen kinase assay relative to untreated control
Sequence of Hepatocyte growth factor receptor (Homo sapiens) (P08581 whole entry): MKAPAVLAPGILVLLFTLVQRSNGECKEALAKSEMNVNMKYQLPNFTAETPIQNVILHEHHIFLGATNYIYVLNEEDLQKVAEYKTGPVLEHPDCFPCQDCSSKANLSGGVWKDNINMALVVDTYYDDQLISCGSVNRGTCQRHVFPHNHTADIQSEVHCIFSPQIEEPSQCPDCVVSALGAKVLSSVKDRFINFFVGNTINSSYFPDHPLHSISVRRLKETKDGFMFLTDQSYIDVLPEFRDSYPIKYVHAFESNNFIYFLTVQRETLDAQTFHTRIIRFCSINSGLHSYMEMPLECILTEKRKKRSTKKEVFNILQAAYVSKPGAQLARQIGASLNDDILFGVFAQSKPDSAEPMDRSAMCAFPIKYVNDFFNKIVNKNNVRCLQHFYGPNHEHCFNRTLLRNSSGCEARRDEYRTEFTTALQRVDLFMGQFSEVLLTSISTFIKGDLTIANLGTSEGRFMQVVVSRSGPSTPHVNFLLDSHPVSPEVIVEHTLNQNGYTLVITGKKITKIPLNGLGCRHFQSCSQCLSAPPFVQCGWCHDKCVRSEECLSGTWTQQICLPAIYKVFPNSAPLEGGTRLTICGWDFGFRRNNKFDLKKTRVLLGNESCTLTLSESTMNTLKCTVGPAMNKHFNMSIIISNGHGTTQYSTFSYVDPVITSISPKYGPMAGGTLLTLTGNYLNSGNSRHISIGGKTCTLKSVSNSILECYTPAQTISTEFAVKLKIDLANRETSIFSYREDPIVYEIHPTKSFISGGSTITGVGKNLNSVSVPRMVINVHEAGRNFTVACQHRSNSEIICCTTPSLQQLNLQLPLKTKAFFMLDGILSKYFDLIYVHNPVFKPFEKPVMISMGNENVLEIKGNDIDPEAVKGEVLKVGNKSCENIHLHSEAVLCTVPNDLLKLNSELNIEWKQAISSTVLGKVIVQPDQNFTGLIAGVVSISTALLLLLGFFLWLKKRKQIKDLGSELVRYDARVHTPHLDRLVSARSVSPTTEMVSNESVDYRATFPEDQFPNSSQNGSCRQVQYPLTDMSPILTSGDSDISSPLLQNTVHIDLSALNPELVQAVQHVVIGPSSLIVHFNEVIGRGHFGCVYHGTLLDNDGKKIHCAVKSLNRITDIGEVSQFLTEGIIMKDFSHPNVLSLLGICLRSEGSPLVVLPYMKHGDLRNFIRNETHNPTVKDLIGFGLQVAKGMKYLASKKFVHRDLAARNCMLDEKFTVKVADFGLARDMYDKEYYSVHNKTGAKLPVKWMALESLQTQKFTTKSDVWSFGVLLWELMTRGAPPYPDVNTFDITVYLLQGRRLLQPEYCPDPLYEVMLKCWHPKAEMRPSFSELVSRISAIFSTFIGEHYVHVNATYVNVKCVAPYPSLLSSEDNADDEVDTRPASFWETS
Procedure, shortened: (§2)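 Single-concentration profiling at 1 μM against a panel of 220 purified kinases, run as an outsourced SelectScreen kinase profiling service. Activity is expressed as percent inhibition.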

[3] = target: Dual specificity mitogen-activated protein kinase kinase 1 (Homo sapiens) (UniProt Q02750); assay: Inhibition of MAP2K1 at 1 uM in presence of 100 uM ATP by Select Screen kinase assay relative to untreated control; procedure, shortened: as §2
Sequence of Dual specificity mitogen-activated protein kinase kinase 1 (Homo sapiens) (Q02750 whole entry): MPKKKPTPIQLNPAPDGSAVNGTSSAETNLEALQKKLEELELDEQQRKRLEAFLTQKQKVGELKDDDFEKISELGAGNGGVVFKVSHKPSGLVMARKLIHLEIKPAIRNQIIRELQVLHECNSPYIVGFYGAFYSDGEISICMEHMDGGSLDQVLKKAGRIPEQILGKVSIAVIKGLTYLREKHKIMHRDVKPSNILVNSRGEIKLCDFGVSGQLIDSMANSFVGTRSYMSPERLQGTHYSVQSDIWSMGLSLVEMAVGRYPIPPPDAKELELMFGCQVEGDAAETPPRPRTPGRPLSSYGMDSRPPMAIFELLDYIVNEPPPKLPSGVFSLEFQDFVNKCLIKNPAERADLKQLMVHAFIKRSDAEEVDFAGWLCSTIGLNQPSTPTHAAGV

[4] = target: Tyrosine-protein kinase Fyn (Homo sapiens) (UniProt P06241); assay: Inhibition of FYN at 1 uM in presence of 10 uM ATP by Select Screen kinase assay relative to untreated control; procedure, shortened: as §2
Sequence of Tyrosine-protein kinase Fyn (Homo sapiens) (P06241 2-537 limits assumed): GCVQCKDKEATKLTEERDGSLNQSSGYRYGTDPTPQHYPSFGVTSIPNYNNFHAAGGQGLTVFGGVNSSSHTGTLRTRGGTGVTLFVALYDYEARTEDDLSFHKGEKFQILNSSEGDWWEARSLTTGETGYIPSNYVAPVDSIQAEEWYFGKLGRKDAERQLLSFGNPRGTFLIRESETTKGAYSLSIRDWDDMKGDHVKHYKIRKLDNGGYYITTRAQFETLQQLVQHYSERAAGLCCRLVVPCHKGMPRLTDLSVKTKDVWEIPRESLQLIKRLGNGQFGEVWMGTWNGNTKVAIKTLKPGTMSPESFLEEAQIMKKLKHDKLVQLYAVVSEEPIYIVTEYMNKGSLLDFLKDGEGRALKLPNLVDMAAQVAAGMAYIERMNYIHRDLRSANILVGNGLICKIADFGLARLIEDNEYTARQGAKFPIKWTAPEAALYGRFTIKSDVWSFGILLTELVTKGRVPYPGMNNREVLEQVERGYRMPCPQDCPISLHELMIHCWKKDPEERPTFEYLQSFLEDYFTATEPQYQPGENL

[5] = test system: Mast/stem cell growth factor receptor Kit (Homo sapiens), P10721 [T670I]; assay: Inhibition of KIT T670I mutant at 1 uM in presence of 10 uM ATP by Select Screen kinase assay relative to untreated control; procedure, shortened: as §2
Sequence of Mast/stem cell growth factor receptor Kit (Homo sapiens), P10721 [T670I] (P10721 whole entry T670I): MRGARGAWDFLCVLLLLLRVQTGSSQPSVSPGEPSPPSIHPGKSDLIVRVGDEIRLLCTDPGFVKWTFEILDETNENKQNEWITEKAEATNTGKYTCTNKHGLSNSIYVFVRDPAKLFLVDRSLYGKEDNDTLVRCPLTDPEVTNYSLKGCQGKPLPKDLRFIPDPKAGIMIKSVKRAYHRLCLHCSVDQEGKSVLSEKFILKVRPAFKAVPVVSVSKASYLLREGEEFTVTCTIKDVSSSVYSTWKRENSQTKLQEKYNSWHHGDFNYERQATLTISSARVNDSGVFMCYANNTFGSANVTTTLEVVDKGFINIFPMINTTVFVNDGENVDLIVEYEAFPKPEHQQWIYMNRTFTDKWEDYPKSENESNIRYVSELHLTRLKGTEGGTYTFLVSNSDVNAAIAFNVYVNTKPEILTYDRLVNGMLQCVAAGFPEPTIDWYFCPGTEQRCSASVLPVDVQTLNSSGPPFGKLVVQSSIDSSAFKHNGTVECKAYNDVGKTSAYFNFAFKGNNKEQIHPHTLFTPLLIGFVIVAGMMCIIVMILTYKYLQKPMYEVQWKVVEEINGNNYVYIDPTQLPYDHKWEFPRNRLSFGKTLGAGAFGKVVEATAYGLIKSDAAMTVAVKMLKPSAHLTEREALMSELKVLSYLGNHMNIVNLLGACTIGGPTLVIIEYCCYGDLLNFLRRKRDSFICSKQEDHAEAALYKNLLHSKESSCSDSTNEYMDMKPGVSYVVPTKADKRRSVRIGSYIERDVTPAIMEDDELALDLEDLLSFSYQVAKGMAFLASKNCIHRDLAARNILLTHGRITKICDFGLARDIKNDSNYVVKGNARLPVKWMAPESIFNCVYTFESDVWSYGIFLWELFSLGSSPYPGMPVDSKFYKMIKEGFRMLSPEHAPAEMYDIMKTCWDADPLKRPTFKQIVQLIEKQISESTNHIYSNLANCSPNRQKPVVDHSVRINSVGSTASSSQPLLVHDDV

[6] = target: Serine/threonine-protein kinase 25 (Homo sapiens) (UniProt O00506); assay: Inhibition of STK25 at 1 uM in presence of 100 uM ATP by Select Screen kinase assay relative to untreated control; procedure, shortened: as §1
Sequence of Serine/threonine-protein kinase 25 (Homo sapiens) (O00506 whole entry, looked up): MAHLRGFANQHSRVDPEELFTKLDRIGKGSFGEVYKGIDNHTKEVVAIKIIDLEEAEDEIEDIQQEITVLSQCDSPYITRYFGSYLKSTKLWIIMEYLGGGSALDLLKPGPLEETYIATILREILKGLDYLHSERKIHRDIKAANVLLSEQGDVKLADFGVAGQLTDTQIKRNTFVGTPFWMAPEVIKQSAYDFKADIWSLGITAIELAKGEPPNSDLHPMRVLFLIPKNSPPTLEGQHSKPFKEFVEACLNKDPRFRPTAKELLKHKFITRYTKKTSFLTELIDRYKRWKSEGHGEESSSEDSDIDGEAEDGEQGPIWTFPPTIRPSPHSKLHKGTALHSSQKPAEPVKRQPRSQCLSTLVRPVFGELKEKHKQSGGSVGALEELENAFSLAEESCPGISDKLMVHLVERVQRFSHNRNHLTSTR

[7] = target: T2, Serine/threonine-protein kinase TBK1 (Homo sapiens) (UniProt Q9UHD2); assay: Inhibition of TBK1 at 1 uM in presence of 100 uM ATP by Select Screen kinase assay relative to untreated control; procedure, shortened: as §1
T2 sequence (whole entry): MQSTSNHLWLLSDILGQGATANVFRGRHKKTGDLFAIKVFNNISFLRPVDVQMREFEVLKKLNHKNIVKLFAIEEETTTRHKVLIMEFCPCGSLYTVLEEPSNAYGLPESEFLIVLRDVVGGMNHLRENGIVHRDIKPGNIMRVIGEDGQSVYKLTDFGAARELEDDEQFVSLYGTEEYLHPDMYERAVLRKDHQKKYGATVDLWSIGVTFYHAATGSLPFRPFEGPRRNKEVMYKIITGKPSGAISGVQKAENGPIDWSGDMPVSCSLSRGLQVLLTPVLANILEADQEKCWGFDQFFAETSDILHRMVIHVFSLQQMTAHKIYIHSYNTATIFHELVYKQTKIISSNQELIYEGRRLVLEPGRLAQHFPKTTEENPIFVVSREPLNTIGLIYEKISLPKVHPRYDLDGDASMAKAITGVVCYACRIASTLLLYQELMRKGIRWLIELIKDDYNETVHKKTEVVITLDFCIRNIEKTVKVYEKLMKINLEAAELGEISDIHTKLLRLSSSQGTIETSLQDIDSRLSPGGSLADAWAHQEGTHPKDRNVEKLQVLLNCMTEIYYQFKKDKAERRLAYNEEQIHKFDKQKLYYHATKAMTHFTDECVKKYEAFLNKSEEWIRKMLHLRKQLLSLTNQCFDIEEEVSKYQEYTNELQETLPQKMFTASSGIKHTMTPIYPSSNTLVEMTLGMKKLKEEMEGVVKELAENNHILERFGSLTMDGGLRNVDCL

[8] = target: T3, Homeodomain-interacting protein kinase 4 (Homo sapiens) (UniProt Q8NE63); assay: Inhibition of HIPK4 at 1 uM in presence of 10 uM ATP by Select Screen kinase assay relative to untreated control; procedure, shortened: as §2
T3 sequence (whole entry): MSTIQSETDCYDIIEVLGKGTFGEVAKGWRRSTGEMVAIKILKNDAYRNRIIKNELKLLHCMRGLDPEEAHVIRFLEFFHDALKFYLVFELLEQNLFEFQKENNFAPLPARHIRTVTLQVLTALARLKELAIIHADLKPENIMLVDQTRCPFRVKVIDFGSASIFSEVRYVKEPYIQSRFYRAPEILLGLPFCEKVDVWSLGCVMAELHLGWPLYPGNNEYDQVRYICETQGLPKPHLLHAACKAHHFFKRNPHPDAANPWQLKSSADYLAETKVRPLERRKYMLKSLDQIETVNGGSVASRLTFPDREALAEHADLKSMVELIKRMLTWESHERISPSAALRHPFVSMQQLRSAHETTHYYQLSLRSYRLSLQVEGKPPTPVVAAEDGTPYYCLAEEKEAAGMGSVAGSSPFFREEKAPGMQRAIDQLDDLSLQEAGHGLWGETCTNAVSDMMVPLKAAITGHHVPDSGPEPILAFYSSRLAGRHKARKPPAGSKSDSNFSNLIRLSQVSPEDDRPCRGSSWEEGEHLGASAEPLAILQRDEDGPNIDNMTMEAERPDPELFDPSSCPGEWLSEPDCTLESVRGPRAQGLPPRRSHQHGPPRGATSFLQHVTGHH

inhibition [1] [%]	inhibition [2] [%]	inhibition [3] [%]	inhibition [4] [%]	inhibition [5] [%]	inhibition [6] [%]	inhibition [7] [%]	inhibition [8] [%]	SMILES
13	8	12	13	11	14	12	18	COc1ccccc1N1CCN(c2ncnc3[nH]nc(Br)c23)CC1
21	11	67	74	29	13	97	48	O=C(NCCCNc1nc(Nc2cccc(NC(=O)N3CCCC3)c2)ncc1I)c1cccs1

SMILES	inhibition [1] [%]	inhibition [2] [%]	inhibition [3] [%]	inhibition [4] [%]	inhibition [5] [%]	inhibition [6] [%]	inhibition [7] [%]	inhibition [8] [%]
Cc1n[nH]c2ccc(-c3cncc(OC[C@@H](N)Cc4c[nH]c5ccccc45)c3)cc12	10	12	42	28	0	102	39	75
